Measurements reported in ChEMBL document CHEMBL3392957, “The discovery of 1,2,3,9b-tetrahydro-5H-imidazo[2,1-a]isoindol-5-ones as a new class of respiratory syncytial virus (RSV) fusion inhibitors. Part 1” (Bioorg Med Chem Lett, 2015).
Converted amounts (≈) assume the structure as drawn.

Assays:
[1] = tested on: Respiratory syncytial virus; experiment: Selectivity ratio of EC50 for Respiratory syncytial virus A Long harboring F protein D489Y mutant infected in human Hep2 cells to EC50 for wild-type Respiratory syncytial virus A Long infected in human Hep2 cells
[2] = tested on: Respiratory syncytial virus; experiment: Antiviral activity against Respiratory syncytial virus A2 infected in human Hep2 cells assessed as inhibition of virus-induced cytopathicity after 5 days by MTT assay; type: functional, organism-based; settings: A2, HEp-2, 120 h
Procedure, shortened: (§1)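 HEp2 cells (1.0 × 10⁴/well) infected at low moi (e.g. RSV A2 at moi 0.01) and added to serially diluted compound; 5 days at 37 °C, 5% CO₂. CPE read by MTT (1 mg/ml, 2 h, 37 °C), isopropanol, absorbance 540 nm; EC₅₀ by non-linear regression. SD given where n > 2.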

[3] = Cytotoxicity against human Hep2 cells after 5 days by MTT assay; type: cell-based, HEp-2
Procedure, shortened: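 Uninfected HEp2 cells (1.0 × 10⁴/well) with serially diluted compound, 5 days at 37 °C in 5% CO₂; viability by MTT (1 mg/ml, 2 h), isopropanol, absorbance 540 nm; CC₅₀ by non-linear regression.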

[4] = Elimination half life in Sprague-Dawley rat at 22 mg/kg, po as suspension with hydroxypropylmethylcellulose; type: ADME, organism-based; parameters: dose 22 mg/kg, route oral; settings: in vivo, read-out: beta t1/2 (converted)
[5] = tested on: Respiratory syncytial virus; experiment: Antiviral activity against Respiratory syncytial virus B1 infected in human Hep2 cells assessed as inhibition of virus-induced cytopathicity after 5 days by MTT assay; type: functional, organism-based; settings: B1, HEp-2, 120 h
Procedure, shortened: as §1

[6] = Lipophilicity, log D of the compound in octanol saturated mobile phase at pH 7.4 by chromatographic method; type: physicochemical
Procedure, shortened: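 Effective logD determined chromatographically on a SUPELCOSIL LC-ABZ column with octanol-saturated mobile phase, pH 7.4.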

[7] = Kinetic solubility of the compound at pH 6.5 by nephelometry; type: physicochemical; settings: buffer, read-out: Kinetic_solubility
Procedure, shortened: (§2)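 Kinetic solubility by nephelometry, at pH 2 and pH 6.5; reported as a range in μg/mL.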

[8] = Oral bioavailability in Sprague-Dawley rat at 22 mg/kg as suspension with hydroxypropylmethylcellulose; type: ADME, organism-based; settings: in vivo
[9] = Kinetic solubility of the compound at pH 2 by nephelometry; type: physicochemical; settings: buffer, read-out: Kinetic_solubility
Procedure, shortened: as §2

[10] = Apparent volume of distribution in Sprague-Dawley rat at 1.4 mg/kg, iv; type: ADME, organism-based; parameters: dose 1.4 mg/kg, route intravenous; settings: in vivo, read-out: Vz
[11] = Elimination half life in Sprague-Dawley rat at 1.4 mg/kg, iv; type: ADME, organism-based; parameters: dose 1.4 mg/kg, route intravenous; settings: in vivo, read-out: beta t1/2 (converted)
[12] = tested on: Respiratory syncytial virus; experiment: Selectivity ratio of EC50 for Respiratory syncytial virus A Long harboring F protein D489 mutant infected in human Hep2 cells to EC50 for wild-type Respiratory syncytial virus A Long infected in human Hep2 cells; type: functional, HEp-2
Procedure, shortened: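 CPE assay: HEp2 cells (1.0 × 10⁴/well) infected at low moi with RSV A Long, either F-protein D489Y mutant or wild type, and added to serially diluted compound. Incubated 5 days at 37 °C, 5% CO₂. MTT (1 mg/ml) added for 2 h, then isopropanol, and absorbance read at 540 nm. EC50 by non-linear regression. Ratio is mutant EC50 over wild-type EC50.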

[13] = tested on: Respiratory syncytial virus; experiment: Antiviral activity against wild-type Respiratory syncytial virus A Long infected in human Hep2 cells assessed as inhibition of virus-induced cytopathicity after 5 days by MTT assay; type: functional, organism-based; settings: HEp-2, 120 h
Procedure, shortened: as §1

[14] = Cmax in Sprague-Dawley rat at 22 mg/kg, po as suspension with hydroxypropylmethylcellulose; type: ADME, organism-based; parameters: dose 22 mg/kg, route oral; settings: in vivo
[15] = Plasma protein binding in rat; type: ADME, cell-free; settings: read-out: PPB (converted)
[16] = tested on: Respiratory syncytial virus; experiment: Antiviral activity against Respiratory syncytial virus A2 infected in human Hep2 cells assessed as inhibition of virus-induced cytopathicity after 5 days by MTT assay relative to alpha-1-acid glycoprotein; type: functional, HEp-2
Procedure, shortened: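 RSV A2 CPE assay in HEp2 cells (moi 0.01, 5 days, 37 °C, MTT read-out at 540 nm) run with alpha-1-acid glycoprotein at 1.5 mg/mL; result expressed as fold shift in EC₅₀ versus the assay without AAG.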

[17] = Total clearance in Sprague-Dawley rat at 1.4 mg/kg, iv; type: ADME, organism-based; parameters: dose 1.4 mg/kg, route intravenous; settings: in vivo
[18] = Cmax in Sprague-Dawley rat at 19 mg/kg, po as suspension with hydroxypropylmethylcellulose; type: ADME, organism-based; parameters: dose 19 mg/kg, route oral; settings: in vivo
Procedure, shortened: (§3)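 Male Sprague-Dawley rats, n = 2, given a single oral dose. Plasma pharmacokinetics were analysed for Cmax (µM), terminal half-life (hr) and oral bioavailability F (%). The oral bioavailability estimate draws on a separate intravenous arm, also with n = 2 rats.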

[19] = Oral bioavailability in Sprague-Dawley rat at 19 mg/kg as suspension with hydroxypropylmethylcellulose; type: ADME, organism-based; settings: in vivo
Procedure, shortened: as §3

[20] = Elimination half life in Sprague-Dawley rat at 2.0 mg/kg, iv in 0.1 M capsitol and 10 to 12.5 % DMSO; settings: in vivo, read-out: beta t1/2
[21] = Apparent volume of distribution in Sprague-Dawley rat at 2.0 mg/kg, iv in 0.1 M capsitol and 10 to 12.5 % DMSO; settings: in vivo, read-out: Vz
[22] = Total clearance in Sprague-Dawley rat at 2.0 mg/kg, iv in 0.1 M capsitol and 10 to 12.5 % DMSO; settings: in vivo
[23] = Elimination half life in Sprague-Dawley rat at 19 mg/kg, po as suspension with hydroxypropylmethylcellulose; type: ADME, organism-based; parameters: dose 19 mg/kg, route oral; settings: in vivo, read-out: beta t1/2
Procedure, shortened: as §3

[24] = Total clearance in Sprague-Dawley rat at 2.0 mg/kg, iv as solution in 5% glucose and 10% DMSO; settings: in vivo
[25] = Oral bioavailability in Sprague-Dawley rat at 19 mg/kg as suspension with carboxymethylcellulose; type: ADME, organism-based; settings: in vivo, 20 mg/kg, in the assay text read “20 mg/kg” for “19 mg/kg”
Procedure, shortened: as §3

[26] = Cmax in Sprague-Dawley rat at 20 mg/kg, po as suspension with carboxymethylcellulose; settings: in vivo
[27] = Apparent volume of distribution in Sprague-Dawley rat at 2.0 mg/kg, iv as solution in 5% glucose and 10% DMSO; settings: in vivo, read-out: Vz
[28] = Elimination half life in Sprague-Dawley rat at 2.0 mg/kg, iv as solution in 5% glucose and 10% DMSO; settings: in vivo, read-out: beta t1/2 (converted)
[29] = Elimination half life in Sprague-Dawley rat at 20 mg/kg, po as suspension with carboxymethylcellulose; settings: in vivo, read-out: beta t1/2 (converted)

SMILES	EC50 [2] [µM]	CC50 at 120 h [3] [µM]	other results
O=c1n(Cc2nc3ccccc3n2CCCCO)c2cnccc2n1C1CC1			Ratio EC50 [1]: 380
Cc1nnnn1/N=C/c1ccc(O)c(C(c2ccc(O)cc2)c2cc(/C=N/n3nnnc3C)ccc2O)c1			Ratio EC50 [1]: >1400
O=C(c1ccccc1)N1CCN2C(=O)c3ccccc3C12c1ccc(Cl)cc1 (racemic)	0.45	> 20	
O=C(c1ccc(F)cc1)N1CCN2C(=O)c3ccccc3C12c1ccc(Cl)cc1 (racemic)	0.28	> 20	half-life [4]: 17 h; EC50 [5]: 0.75 µM; chromatographic logD [6]: 4; Ratio EC50 [1]: >76; solubility kinetic [7]: 6.3 µg/mL (≈ 15.5 µM); bioavailability [8]: 15%; solubility kinetic [9]: 6.3 µg/mL (≈ 15.5 µM); Vd [10]: 2.7 L/kg; half-life [11]: 16 h; Ratio EC50 [12]: >76; EC50 [13]: 0.26 µM; Cmax [14]: 2 µM; fraction unbound [15]: 0.02; fold change (FC) [16]: 39; clearance [17]: 2.1 mL/min/kg
Cc1ccc(C(=O)N2CCN3C(=O)c4ccccc4C23c2ccc(Cl)cc2)cc1 (racemic)	5.8	17	
O=C(c1ccc(C(F)(F)F)cc1)N1CCN2C(=O)c3ccccc3C12c1ccc(Cl)cc1 (racemic)	> 20	17	
O=C(c1ccc(OC(F)(F)F)cc1)N1CCN2C(=O)c3ccccc3C12c1ccc(Cl)cc1 (racemic)	> 20	5.7	
COc1ccc(C(=O)N2CCN3C(=O)c4ccccc4C23c2ccc(Cl)cc2)cc1 (racemic)	> 20	16	
O=C(c1ccc(Cl)cc1)N1CCN2C(=O)c3ccccc3C12c1ccc(Cl)cc1 (racemic)	3.7	17	
O=C(Nc1ccccc1)N1CCN2C(=O)c3ccccc3C12c1ccc(Cl)cc1 (racemic)	7.1	> 20	
COc1ccc(NC(=O)N2CCN3C(=O)c4ccccc4C23c2ccc(Cl)cc2)cc1 (racemic)	1.6	> 20	
O=C(NCc1ccccc1)N1CCN2C(=O)c3ccccc3C12c1ccc(Cl)cc1 (racemic)	0.73	> 20	
O=C(NCc1ccc(F)cc1)N1CCN2C(=O)c3ccccc3C12c1ccc(Cl)cc1 (racemic)	0.6	10	
O=C(c1cccc(Cl)n1)N1CCN2C(=O)c3ccccc3C12c1ccc(Cl)cc1 (racemic)	0.47	> 17	
O=C(c1ccco1)N1CCN2C(=O)c3ccccc3C12c1ccc(Cl)cc1 (racemic)	0.26	12	
CC(=O)N1CCN2C(=O)c3ccccc3C12c1ccc(Cl)cc1 (racemic)	1.2	> 20	
CCC(=O)N1CCN2C(=O)c3ccccc3C12c1ccc(Cl)cc1 (racemic)	1	> 20	
CC(C)CC(=O)N1CCN2C(=O)c3ccccc3C12c1ccc(Cl)cc1 (racemic)	0.74	> 20	
O=C1c2ccccc2C2(c3ccc(Cl)cc3)N1CCN2C(=O)C1CC1 (racemic)	4.9	> 21	
COCC(=O)N1CCN2C(=O)c3ccccc3C12c1ccc(Cl)cc1 (racemic)	2.7	> 21	
N#CCC(=O)N1CCN2C(=O)c3ccccc3C12c1ccc(Cl)cc1 (racemic)	4.5	> 21	
O=C(CC1CCCCC1)N1CCN2C(=O)c3ccccc3C12c1ccc(Cl)cc1 (racemic)	4.5	14	
O=C(c1ccc(F)cc1)N1CCN2C(=O)c3ncccc3C12c1ccc(Cl)cc1 (racemic)	0.88	> 20	
O=C(c1ccc(F)cc1)N1CCN2C(=O)c3cccnc3C12c1ccc(Cl)cc1 (racemic)	1.2	> 20	
O=C(c1ccc(F)cc1)N1CCN2C(=O)c3nccnc3C12c1ccc(Cl)cc1 (racemic)	> 18	> 18	
O=C(c1ccc(F)cc1)N1CCN2C(=O)c3cnccc3C12c1ccc(Cl)cc1 (racemic)	2.7	> 18	
O=C(c1ccc(F)cc1)N1CCN2C(=O)c3ccncc3C12c1ccc(Cl)cc1 (racemic)	0.23	> 49	Cmax [18]: 6.3 µM; EC50 [5]: 0.68 µM; chromatographic logD [6]: 2.8; bioavailability [19]: 28%; solubility kinetic [7]: 12.5 µg/mL (≈ 30.6 µM); half-life [20]: > 24 h; solubility kinetic [9]: 25 µg/mL (≈ 61.3 µM); Vd [21]: 6 L/kg; EC50 [13]: 0.22 µM; clearance [22]: 2.7 mL/min/kg; half-life [23]: > 24 h; fraction unbound [15]: 0.27; fold change (FC) [16]: <10
O=C(c1ccc(F)cc1)N1CCN2C(=O)c3cc[n+]([O-])cc3C12c1ccc(Cl)cc1 (racemic)	0.25	> 47	EC50 [5]: 0.91 µM; chromatographic logD [6]: 2.3; clearance [24]: 2.4 mL/min/kg; solubility kinetic [7]: 25 µg/mL (≈ 59 µM); solubility kinetic [9]: 50 µg/mL (≈ 118 µM); bioavailability [25]: 89%; Cmax [26]: 23 µM; Vd [27]: 1.3 L/kg; EC50 [13]: 0.12 µM; half-life [28]: 6.5 h; half-life [29]: 5.6 h; fold change (FC) [16]: <10
